T cruzi inh = T. cruzi replication inhibition. T. cruzi beta-gal in NIH3T3, luminescence, 90 h. inhibition, % (no concentration beside the values). 300,000 compounds, 1.4% hits;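 active means mean inhibition across valid replicates above about 55%, limit read from the data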;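 further: signal also drops with host cell toxicity which is not excluded here; 0% = plate median of DMSO wells and 100% = zero luminescence signal; higher percent means less beta-gal luminescence so fewer parasites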
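System: NIH/3T3 fibroblasts plus reporter T. cruzi. Medium: DMEM plus 2% FBS. Probe or stimulus: 5000 reporter trypomastigotes per well. Compound: single 50 nL compound addition per well in DMSO. Incubation: co-culture of at least 90 h after 3 h attachment. Detection: GalScreen β-gal luminescence, detergent lysis, 60 min. Evaluation: parasite load inhibition, %.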
Beta apoptosis = beta cell apoptosis inhibition | protection from apoptosis, % (concentration not given with the values) | 300,000 compounds, 0.8% hits | INS-1E cytokine-induced death, ATP luminescence, 48 h; percent of positive-control rescue, neutral wells zero;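 active means Every replicate reaches about 75%, or at least half do and their mean reaches it too, limit read from the data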;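 further: 0% = cytokine-treated negative control wells and 100% = positive control rescue; higher means more ATP so stronger rescue from cytokine killing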
L major viab = inhibitors of Leishmania major promastigote growth. 200,000 compounds, 9% hits. inhibition, % at 10 µM. AID 1063. Leishmania major promastigotes, resazurin fluorescence viability; in the data active means inhibition above about 50%;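 further: promastigotes grown with compound for 44 hours at 28 °C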
CSC inhib = cancer stem cell inhibition; cancer stem cell-like cells viability, luminescence; inhibition, % at 7.5 µM; 300,000 compounds, 1.1% hits; in the data active means inhibition above about 75%; tested in HMLE shEcad cells
Mdm2-MdmX inh = human Mdm2/MdmX binding inhibition | 330,000 compounds, 3% hits | inhibition, % at 8 µM | SaOS-2 split-luciferase Mdm2/MdmX complementation, luminescence | O15151+Q00987;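 active means inhibition of at least 50% at 8 µM in the primary screen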
Target sequence (O15151 whole entry, looked up): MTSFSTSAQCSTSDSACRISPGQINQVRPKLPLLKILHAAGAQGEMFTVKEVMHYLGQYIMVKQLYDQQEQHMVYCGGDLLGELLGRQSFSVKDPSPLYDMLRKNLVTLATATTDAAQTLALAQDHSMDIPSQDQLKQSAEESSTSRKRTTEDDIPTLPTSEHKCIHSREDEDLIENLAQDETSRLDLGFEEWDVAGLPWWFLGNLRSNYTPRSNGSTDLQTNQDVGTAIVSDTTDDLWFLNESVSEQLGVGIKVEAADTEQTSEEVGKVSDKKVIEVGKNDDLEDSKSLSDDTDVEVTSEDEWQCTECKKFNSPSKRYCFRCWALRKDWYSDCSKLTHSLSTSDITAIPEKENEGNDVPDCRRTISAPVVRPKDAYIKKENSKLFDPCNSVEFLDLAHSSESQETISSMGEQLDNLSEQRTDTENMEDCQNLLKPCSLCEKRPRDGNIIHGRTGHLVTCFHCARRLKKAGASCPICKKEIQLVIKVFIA
Target sequence (Q00987 whole entry, looked up): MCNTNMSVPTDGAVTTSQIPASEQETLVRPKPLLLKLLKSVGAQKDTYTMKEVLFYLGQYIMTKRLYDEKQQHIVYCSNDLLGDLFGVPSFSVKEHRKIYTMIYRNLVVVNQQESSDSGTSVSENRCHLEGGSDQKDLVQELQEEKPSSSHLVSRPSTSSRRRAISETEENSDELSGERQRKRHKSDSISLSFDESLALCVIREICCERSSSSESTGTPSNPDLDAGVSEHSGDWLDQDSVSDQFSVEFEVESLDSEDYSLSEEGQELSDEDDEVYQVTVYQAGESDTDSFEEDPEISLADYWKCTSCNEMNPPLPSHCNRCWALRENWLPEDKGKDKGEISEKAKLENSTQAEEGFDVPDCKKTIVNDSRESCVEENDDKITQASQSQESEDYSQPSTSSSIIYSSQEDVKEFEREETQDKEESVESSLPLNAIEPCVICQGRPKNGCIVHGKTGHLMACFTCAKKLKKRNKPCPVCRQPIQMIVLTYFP
SKKanGAS inh = SKKanGAS growth inhibition. S. pyogenes SKKanGAS, kanamycin growth, BacTiter-Glo, 6 h. inhibition, % at 7.5 µM. 300,000 compounds, 1.3% hits;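 active means mean replicate score, as percent of positive control median, at least 50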;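 further: strain carries kanamycin resistance gene driven by streptokinase promoter and grows in 40 µg/ml kanamycin; loss of luminescence reflects streptokinase promoter inhibition or plain growth inhibition; 0% = median of DMSO wells and 100% = positive control at its reference dose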
Mdm2-MdmX conf = human Mdm2/MdmX binding inhibition, confirmed; shares compounds with Mdm2-MdmX inh; luminescent assay; inhibition, % at 8 µM; 10,000 compounds, 55% hits; in the data active means inhibition above about 40%
Full FLuc ctr = counter-screen for Mdm2/MdmX inhibitors: full-length luciferase | inhibition, % at 8 µM | SaOS-2 full-length luciferase counterscreen, luminescence | 6,200 compounds, 77% hits | AID 504607 | shares compounds with Mdm2-MdmX inh;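 active means mean inhibition at 8 µM reaching about 37%, which flags the compound as non-specific, limit read from the data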;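 further: p53-null SaOS-2 cells with luciferase driven by a doxycycline-inducible promoter; compound on cells about two nights before reading with doxycycline added after day one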
* hit, by the source's call. A selection: hits, their analogues and other compounds. The true share with any hit is near 9.4%.

Results for Cc1cccc(N=Nc2c(O)[nH]c3ccc(Br)cc23)c1 ?
T cruzi inh: 12; Beta apoptosis: -7; CSC inhib: 1; Mdm2-MdmX inh: -17; SKKanGAS inh: 10

What do the screens show for `COCc1ccc(O)c2ncccc12`?
T cruzi inh: 44; Beta apoptosis: 91*; L major viab: 100*; CSC inhib: 26; Mdm2-MdmX inh: 60*; SKKanGAS inh: 61*; Mdm2-MdmX conf: 36; Full FLuc ctr: 59*

How did C=CCn1c(N)c(C(=O)Nc2cccc(C)c2)c2nc3ccccc3nc21 do in these assays?
T cruzi inh: 46; Beta apoptosis: -1; L major viab: 11; CSC inhib: 25; Mdm2-MdmX inh: 67*; SKKanGAS inh: 51*; Mdm2-MdmX conf: 21

What do the screens show for `NNC(=O)c1ccc(CN2CCCCC2)o1`?
T cruzi inh: -26; Beta apoptosis: 0; L major viab: 4; CSC inhib: -10; Mdm2-MdmX inh: -1; SKKanGAS inh: 5

How did CC(C)(C)NC(=O)C(c1ccncc1)N(C(=O)CNC(=O)c1ccco1)c1ccc(F)cc1 (centres undefined) do in these assays?
T cruzi inh: 5; Beta apoptosis: 4; CSC inhib: -1; Mdm2-MdmX inh: 16; SKKanGAS inh: 9

How did Cn1nnnc1Sc1ncnc2scc(-c3ccccc3)c12 do in these assays?
T cruzi inh: -55; Beta apoptosis: -14; L major viab: 70*; CSC inhib: -5; Mdm2-MdmX inh: 78*; SKKanGAS inh: 12; Mdm2-MdmX conf: -2

Results for Cc1cc(-c2ccccc2)oc(=O)c1NC(=O)c1ccccc1 ?
T cruzi inh: 5; Beta apoptosis: -5; L major viab: 1; CSC inhib: -5; Mdm2-MdmX inh: -12; SKKanGAS inh: -2

What do the screens show for `COc1cc2nc(C3CC3)n(NC(=O)c3ccc(Cl)cc3)c(=O)c2cc1OC`?
T cruzi inh: -4; Beta apoptosis: -5; L major viab: -15; CSC inhib: 6; Mdm2-MdmX inh: 10

How did CC1CCCCN1S(=O)(=O)c1ccc(C(=O)N(CCCN(C)C)c2nc3ccc(Br)cc3s2)cc1 (centres undefined) do in these assays?
T cruzi inh: 26; Beta apoptosis: 4; CSC inhib: 23; Mdm2-MdmX inh: 77*; SKKanGAS inh: 15; Mdm2-MdmX conf: 33; Full FLuc ctr: 61*

How did CCC(C)Nc1nc(N)c([N+](=O)[O-])c(NCc2ccccc2)n1 (centres undefined) do in these assays?
T cruzi inh: -4; Beta apoptosis: -4; CSC inhib: 5; Mdm2-MdmX inh: 47; SKKanGAS inh: 13

What do the screens show for `CCOc1ccc(NS(=O)(=O)c2cccc(C(=O)NCC3(N(C)C)CCCCC3)c2)cc1`?
Mdm2-MdmX inh: 14

Results for N#CCn1cnc2c(oc3ccccc32)c1=O ?
T cruzi inh: -18; Beta apoptosis: -3; CSC inhib: -14; Mdm2-MdmX inh: 0; SKKanGAS inh: -1

Results for C(=N\Nc1ncnc2sc3c(c12)CCC3)/c1cccs1 ?
T cruzi inh: 41; Beta apoptosis: 96*; L major viab: 21; CSC inhib: 94*; Mdm2-MdmX inh: 58*; SKKanGAS inh: inconclusive; Mdm2-MdmX conf: 50*; Full FLuc ctr: 19

How did CCN1CCN(/C=N/c2nc3c(s2)CCCC3)CC1 do in these assays?
T cruzi inh: -15; L major viab: 6; Mdm2-MdmX inh: 57*; SKKanGAS inh: 4; Mdm2-MdmX conf: 73*; Full FLuc ctr: 91*

Results for COc1ccc(-c2oc(=O)c3cc(OC)c(OC)cc3c2/C=C/c2ccc(F)cc2)cc1 ?
Beta apoptosis: 2; CSC inhib: -25; Mdm2-MdmX inh: 29

Results for CSc1ccc(Cl)c(C(=O)NNC(=O)c2cccs2)c1 ?
Beta apoptosis: -1; CSC inhib: 3; Mdm2-MdmX inh: 9

Results for CN(C)c1ccc(C=Nc2cnn(C)c2C(N)=O)cc1 ?
Beta apoptosis: -4; L major viab: -4; CSC inhib: -10; Mdm2-MdmX inh: 52*; Mdm2-MdmX conf: -1

What do the screens show for `COc1ccc(C2N(C(=O)CN3CCCC3)CCCN2S(=O)(=O)c2ccccc2)cc1` (centres undefined)?
T cruzi inh: 0; Beta apoptosis: -1; CSC inhib: -2; Mdm2-MdmX inh: 6; SKKanGAS inh: -28

What do the screens show for `COc1ccc(N2C(=O)CS/C2=N\C(=S)Nc2ccccc2)cc1`?
T cruzi inh: 14; Beta apoptosis: -5; CSC inhib: 3; Mdm2-MdmX inh: 6; SKKanGAS inh: 2

How did CCOc1ccc(NC(=O)c2cc(Cl)nc3ccccc23)cc1 do in these assays?
T cruzi inh: -5; Beta apoptosis: 4; CSC inhib: 26; Mdm2-MdmX inh: 51*; SKKanGAS inh: -9; Mdm2-MdmX conf: 38; Full FLuc ctr: 62*

What do the screens show for `CCOc1ccccc1NC(=O)c1nc(S(=O)(=O)Cc2ccccc2)ncc1Cl`?
T cruzi inh: 9; Mdm2-MdmX inh: 97*; SKKanGAS inh: 59*; Mdm2-MdmX conf: 97*; Full FLuc ctr: 0

How did CC(C)C[C@@H](C(=O)NC1CC1)N1C(=O)N2CCc3c([nH]c4ccccc34)[C@@]2(C)C1=O do in these assays?
T cruzi inh: -6; Beta apoptosis: 3; CSC inhib: 4; Mdm2-MdmX inh: -2; SKKanGAS inh: 8

What do the screens show for `COc1ccc(C(CC(=O)Nc2cc(C)ccn2)N2Cc3ccccc3C2=O)cc1` (centres undefined)?
T cruzi inh: 4; Beta apoptosis: 0; CSC inhib: -12; Mdm2-MdmX inh: -15; SKKanGAS inh: -2

How did COc1ccccc1/C=C/C(=O)c1ccc(NC(C)=O)cc1 do in these assays?
T cruzi inh: -1; Beta apoptosis: -4; L major viab: 100*; CSC inhib: 60; Mdm2-MdmX inh: 63*; SKKanGAS inh: -10; Mdm2-MdmX conf: 52*; Full FLuc ctr: 59*

What do the screens show for `Cc1nn(-c2ccccc2)c(C)c1/C=N/NC(=O)c1cc(C23CC4CC(CC(C4)C2)C3)[nH]n1`?
T cruzi inh: 50; Beta apoptosis: 18; L major viab: 91*; CSC inhib: 97*; Mdm2-MdmX inh: 63*; SKKanGAS inh: 64*; Mdm2-MdmX conf: 30

What do the screens show for `Cc1ccc(C)c(C(=O)COC(=O)c2cc([N+](=O)[O-])ccc2N2CCOCC2)c1`?
T cruzi inh: 14; CSC inhib: -2; Mdm2-MdmX inh: 3; SKKanGAS inh: 1

What do the screens show for `COc1ccc(CNC(=O)Cn2ncn3cccc3c2=O)cc1`?
T cruzi inh: -16; Beta apoptosis: 2; L major viab: -10; Mdm2-MdmX inh: 18; SKKanGAS inh: 3
